# Screening data from PubChem BioAssay.
# Shown are actives, neighbours in structure and some others; about 3.4% of the full set was active somewhere.
# MEKK2wt PB1 HTS: raises or lowers MEK5 binding to wildtype human MEKK2 PB1 domain; AID 1531; binding response (% of control), % at 10 µM; bead flow cytometry, Alexa488-MEK5 binding to MEKK2 WT; actives lie on both sides; 1.1% of 290,000 active; Q9Y2U5; in the data active = binding response below about 67% or above about 130%
# MEKK2mut PB1 HTS: signal of MEK5 binding to mutant human MEKK2 PB1 domain; bead flow cytometry, Alexa488-MEK5 binding to MEKK2 mutant; percent response, % at 10 µM; AID 1530; 0.35% of 290,000 active; in the data active = percent response above about 24%, passing the limit was not always enough
# VIM-2 inhibitor: inhibitors of Pseudomonas aeruginosa VIM-2 metallo-beta-lactamase; inhibition, % at 5.6 µM; AID 1527; 0.89% of 290,000 active; purified VIM-2, nitrocefin hydrolysis, epi-absorbance fluorescence;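 active = inhibition above the mean of all tested compounds plus 3 SD, cutoff set per screening run, cut at about 7.5% in these data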;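 also: red hydrolysis product quenches plate fluorescence so inhibitors raise well fluorescence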
# IMP-1 inh: blocks Pseudomonas aeruginosa IMP-1 metallo-beta-lactamase; 0.45% of 290,000 active; AID 1556; purified IMP-1, nitrocefin hydrolysis, epi-absorbance fluorescence; inhibition, % at 5.6 µM;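 active = inhibition above the mean plus 3 SD of all compounds in the same screening run, cut at about 4.5% in these data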
#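 System: Purified IMP-1 | Read-out basis: Percent enzyme inhibition | Controls: IMP-1 with DMSO as 0%, enzyme-free DMSO as 100% | Replicates: One well per compound | Doses: 5.6 µM nominal single concentration | Detection: Epi-absorbance fluorescence, 480 nm excitation, 530 nm emission | Incubation: 25 °C, 15 min preincubation, 25 min reaction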
# MEKK3 PB1 HTS: raises or lowers MEK5 binding to the human MEKK3 PB1 domain; binding response (% of control), % at 10 µM; Q99759; bead-based flow cytometry, Alexa488-MEK5 binding to MEKK3; actives lie on both sides; 0 = blocked by unlabeled MEK5, 100 = vehicle; 1.4% of 290,000 active; AID 1529;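 active = binding response more than 3 SD above or below the average of its plate-row segment, actives on both sides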;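 also: Alexa488 bead fluorescence after subtracting the streptavidin-only scavenger bead signal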
# Target sequence (Q99759 whole entry, looked up, the tested form may be a part): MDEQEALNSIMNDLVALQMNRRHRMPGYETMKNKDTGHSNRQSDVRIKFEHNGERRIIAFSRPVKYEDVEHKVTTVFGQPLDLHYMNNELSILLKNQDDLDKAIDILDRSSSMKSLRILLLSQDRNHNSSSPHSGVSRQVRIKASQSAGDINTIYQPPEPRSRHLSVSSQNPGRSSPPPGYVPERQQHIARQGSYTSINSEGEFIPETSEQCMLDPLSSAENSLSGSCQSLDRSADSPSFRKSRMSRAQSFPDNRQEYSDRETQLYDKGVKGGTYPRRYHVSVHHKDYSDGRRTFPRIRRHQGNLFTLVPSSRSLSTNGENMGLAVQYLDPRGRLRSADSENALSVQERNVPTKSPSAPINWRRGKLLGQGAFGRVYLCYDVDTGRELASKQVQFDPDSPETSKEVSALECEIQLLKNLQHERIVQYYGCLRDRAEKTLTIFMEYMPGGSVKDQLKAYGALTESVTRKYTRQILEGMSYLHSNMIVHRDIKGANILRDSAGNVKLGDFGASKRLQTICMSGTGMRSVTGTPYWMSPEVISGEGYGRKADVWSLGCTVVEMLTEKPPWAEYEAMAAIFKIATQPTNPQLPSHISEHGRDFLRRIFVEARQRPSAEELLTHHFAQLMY
# MEKK2wt confirm: raises or lowers MEK5 binding to wildtype human MEKK2, retest; bead flow cytometry, Alexa488-MEK5 binding to MEKK2 WT; actives lie on both sides; 2.4% of 5,900 active; binding response (% of control), % at 10 µM; AID 1892; shares compounds with MEKK3 PB1 HTS; in the data active = binding response below about 16% or above about 210%; inactive = in between
# MEKK2mut-MEK5: signal of MEK5 binding to mutant human MEKK2, retest; percent response, % at 10 µM; bead flow cytometry, Alexa488-MEK5 binding to MEKK2 mutant; 2% of 5,900 active; shares compounds with MEKK3 PB1 HTS; in the data active = percent response mostly above about 71%, no sharp cut-off; inactive = mostly below about 38%;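 also: higher means compound restores mutant binding toward wildtype level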
# MEKK3-MEK5 inh: MEKK3-MEK5 PB1 inhibition, single concentration confirmation; 1.8% of 5,900 active; binding response (% of control), % at 10 µM; bead flow cytometry, Alexa488-MEK5 binding to MEKK3; hits give low values; shares compounds with MEKK3 PB1 HTS;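 active = binding response below 72% of control, or above a set upper limit, though filed actives all read lower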;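 also: lower values mean stronger disruption of MEK5 binding to MEKK3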
# Numbers stand for hits; n = inactive; x = not tested or not shown; [ ] = dose if it differs, or a comment.
SMILES,MEKK2wt PB1 HTS,MEKK2mut PB1 HTS,VIM-2 inhibitor,IMP-1 inh,MEKK3 PB1 HTS,MEKK2wt confirm,MEKK2mut-MEK5,MEKK3-MEK5 inh
Cc1ccc(CSc2nnc(C)c(=O)n2N)cc1,n,n,n,n,131,n,n,n
CCC1Sc2ccccc2N(CC(=O)NC2CCCC2)C1=O (configuration not stated),n,n,n,n,n,x,x,x
Nc1cc(=O)[nH]c(SCC(=O)Nc2cc([N+](=O)[O-])ccc2Cl)n1,n,n,n,n,138,n,n,n
c1ccn2cc(CSc3nnc4ccccn34)nc2c1,n,n,n,n,n,x,x,x
Cc1cc(C(=O)N/N=C/c2ccccc2)c(C)o1,n,n,n,n,n,x,x,x
C#CCOCCOCCOCCNc1nc(N2CCN(C(=O)[C@H](Cc3ccc(O)cc3)n3cc([C@@H](N)CC(C)C)nn3)CC2)nc(N2CCN(C(=O)[C@H](Cc3ccc(O)cc3)n3cc([C@@H](N)CC(C)C)nn3)CC2)n1,188,69,n,13,n,227,95,n
CC(C)CC(=O)Nc1ccc(C(=O)Nc2cccc(O)c2)cc1,n,n,n,n,n,x,x,x
C#CCOCCOCCOCCNc1nc(N2CCN(C(=O)[C@H](CCCCN)n3cc(C(N)CO)nn3)CC2)nc(N2CCN(C(=O)[C@H](CCC(=O)O)n3cc(C(N)Cc4ccc(O)cc4)nn3)CC2)n1 (some centres not stated),n,n,x,x,n,x,x,x
Cc1cc(NC(=O)Cc2ccccc2)nc2c1c(=O)oc1ccccc12,n,n,n,n,n,x,x,x
NC(=O)C1CCN(C2CC(=O)NC2=O)CC1 (configuration not stated),n,n,n,n,n,x,x,x
Cc1c(Cc2ccc3c(c2)OCO3)sc(NC(=O)c2ccccc2)c1C(N)=O,n,n,n,n,75.0[inhibitor],n,n,n
CCOc1cc(/C=C2/SC(=S)N(Cc3ccccc3)C2=O)ccc1O,61[inhibitor],n,n,n,n,n,n,n
Cc1cc([N+](=O)[O-])nn1CC(=O)Nc1nc2ccccc2s1,n,n,n,n,n,x,x,x
COc1ccc(C(=O)NN/C(C)=C/C(=O)C(F)(F)C(F)(F)C(F)(F)F)cc1,n,n,n,n,130,n,n,n
CCOc1ccc(Nc2nc(N3CCOCC3)nc(N3CCOCC3)n2)cc1,n,n,n,n,n,x,x,x
Cc1c(C)[n+](=O)c(-c2cccs2)c(C)n1[O-],0.0[inhibitor],n,n,n,1.0[inhibitor],n,n,n
O=[N+]([O-])c1ccc(O)c(C(C#Cc2ccccc2)N2CCOCC2)c1 (configuration not stated),n,n,n,n,67.0[inhibitor],n,n,n
Cc1sc2ncnc(OCC(=O)N3CC(=O)Nc4ccccc43)c2c1C,46.0[inhibitor],n,n,n,42.0[inhibitor],n,n,n
COc1ccc(-n2c(C)c3c(OC)cccc(=O)c3c2C)cc1,x,x,n,n,x,x,x,x
O=C(C[n+]1cc(-c2ccccc2)n2c1CCC2)Nc1nc(-c2ccccc2)cs1,166,n,n,n,n,n,n,n
CCOc1ccc2nc(NC(NC(C)=O)(C(=O)OC)C(F)(F)F)sc2c1 (configuration not stated),n,n,n,n,n,x,x,x
Cn1c(CN2CCN(C(=O)c3ccc(F)cc3)CC2)nc2cc([N+](=O)[O-])ccc21,n,n,n,n,147,n,n,n
CCOC(=O)c1c(NC(=O)c2ccc(C)cc2)sc2c1CC(C)(C)NC2(C)C,138.0,n,n,n,n,n,n,n
Cc1c(C(=O)NCCc2ccccc2)oc2ccc(S(=O)(=O)N3CCOCC3)cc12,n,n,n,n,125,n,n,n
C#CCOCCOCCOCCNc1nc(N2CCN(C(=O)C(Cc3ccc(O)cc3)n3cc(C(N)C(C)CC)nn3)CC2)nc(N2CCN(C(=O)C(Cc3ccc(O)cc3)n3cc(C(N)C(C)CC)nn3)CC2)n1 (configuration not stated),145,n,n,n,n,n,n,n
SMILES,MEKK2wt PB1 HTS,MEKK2mut PB1 HTS,VIM-2 inhibitor,IMP-1 inh,MEKK3 PB1 HTS,MEKK2wt confirm,MEKK2mut-MEK5,MEKK3-MEK5 inh
Cc1ccc(-c2nn3c(C)nnc3s2)cc1NCc1c(F)cccc1Cl,50.0[inhibitor],n,n,n,50.0[inhibitor],n,n,n
COc1ccc(NC(=O)N2CCN(c3cccc(C(F)(F)F)c3)CC2)cc1,0.0[inhibitor],n,n,n,0.0[inhibitor],n,n,n
COc1ccc(NC(=O)NC2(C(=O)N3CCCCC3)CCCCC2)cc1,n,n,n,n,n,x,x,x
CN(C)CCCN(C(=O)c1ccc(S(=O)(=O)N2CCCCCC2)cc1)c1nc2c(F)cccc2s1,134,n,n,n,n,n,n,n
COc1ccccc1OCC(=O)N1CCCC(Nc2ccc(C)c(C)c2)C1 (configuration not stated),n,n,n,n,n,x,x,x
COC(=O)c1c(NC(=O)c2ccccc2)sc2c1CC(C)(C)NC2(C)C,n,n,n,n,n,x,x,x
CCn1cc(C(=O)O)c(=O)c2cc(F)c(N3CCN(C(=S)NC(=O)c4ccc(OC)cc4)CC3)cc21,n,n,n,n,n,x,x,x
COc1ccc(C2C(C(=O)N3CCC(C(N)=O)CC3)CC(=O)N2c2ccc(OC)cc2)cc1 (configuration not stated),n,n,n,n,n,x,x,x
COc1cc2c(cc1OC)C(C)N(CC(=O)Nc1ccc(C)c(S(=O)(=O)N3CCOCC3)c1)CC2 (configuration not stated),n,n,n,n,n,x,x,x
Fc1ccc(/C=C\c2nccc3c2[nH]c2ccccc23)cc1,195.0,n,n,n,n,n,n,n
CN(C)CCCN(C(=O)COc1ccccc1)c1nc2ccc(Cl)cc2s1,167.0,n,n,n,n,n,n,n
CCCCNC(=O)CSc1nc2ccccc2c(=O)n1CCNC(C)=O,n,n,n,n,n,x,x,x
CCCc1ccc2oc(C(=O)N(C)CCn3ccnc3C)c(C)c2c1,n,24.0,n,n,n,n,n,n
CCNc1ccc(C(=O)OCC(=O)c2cc(C)n(Cc3ccc4c(c3)OCO4)c2C)cc1[N+](=O)[O-],n,n,n,n,n,x,x,x
Cn1c(C(=O)Nc2ccccc2)cc2sccc21,n,n,n,n,n,x,x,x
O=C(NC1CCCC1)C(c1cccnc1)N(C(=O)c1csnn1)C1CCCC1 (configuration not stated),n,n,n,n,75[inhibitor],n,n,n
O=C(Nc1ccccc1)c1ccc(NCc2ccco2)c(S(=O)(=O)N2CCOCC2)c1,n,n,n,n,n,x,x,x
COc1ccc(C(=O)n2cnc(N)n2)cc1,n,n,n,n,n,x,x,x
CN(C)S(=O)(=O)c1ccc(Cl)c(NC(=O)CSc2nc3c(cc2C#N)C(=O)CCC3)c1,n,n,n,n,n,x,x,x
Cc1ccc(S(=O)(=O)n2ccc3c(OCCOCCSCC(NC(=O)OC(C)(C)C)C(=O)O)cccc32)cc1 (configuration not stated),n,n,n,n,n,x,x,x
